# Source: PubChem BioAssay
# STK33 inh – human STK33 kinase inhibition | actives 0.073% (n = 320,000) | inhibition, % at 10 µM | Q9BYT3 | purified STK33, MBP phosphorylation, ADP-Glo luminescence;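 active = inhibition at or above 25%, using the most active replicate where run in duplicate; inactive = inhibition below 25%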
# GSIS activator – primary screen for activators of insulin secretion dependent on glucose, INS-1E cells, GLuc reporter luminescence; activation, % at 16.6 µM; actives 0.61% (n = 370,000); INS-1E GLuc reporter insulin secretion, 2-3 h;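 active = lowest replicate activation of at least 40%, so every replicate reaches that level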;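 also: 0% = median of neutral control wells and 100% = median of IBMX positive control wells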
# GSK3beta inhib – inhibitors of human GSK3beta kinase | P49841 | actives 0.038% (n = 300,000) | activity score (negative = inhibition), % at 10 µM | GST-GSK3beta kinase, ADP-Glo luminescence, 60 min; active compounds read low;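 active = more than half of replicate wells score below -50%, meaning over 50% inhibition versus plate controls; inconclusive = some replicates but at most half score below -50%; inactive = no replicate scores below -50%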;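 also: 0% = median DMSO wells and -100% = median GW8510 positive control wells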
# Target sequence (P49841 whole entry, looked up): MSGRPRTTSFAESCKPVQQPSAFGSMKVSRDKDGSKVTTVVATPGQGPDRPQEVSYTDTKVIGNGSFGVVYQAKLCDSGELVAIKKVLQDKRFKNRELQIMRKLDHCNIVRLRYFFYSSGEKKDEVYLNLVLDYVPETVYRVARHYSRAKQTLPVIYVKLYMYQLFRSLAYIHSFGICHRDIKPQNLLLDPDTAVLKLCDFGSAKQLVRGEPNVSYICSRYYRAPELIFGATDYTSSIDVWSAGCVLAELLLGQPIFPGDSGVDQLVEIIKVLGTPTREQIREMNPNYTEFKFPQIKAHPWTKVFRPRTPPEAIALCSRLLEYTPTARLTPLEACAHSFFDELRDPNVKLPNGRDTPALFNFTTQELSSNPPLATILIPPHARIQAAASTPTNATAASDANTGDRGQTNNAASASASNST
#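 Test system – GST-tagged human GSK3beta kinase, cell-free · Incubation – 60 min enzyme reaction, room temperature · Signal – ADP-Glo luminescence · Also added – peptide substrate and ATP at 25 µM · Controls – DMSO neutral wells and GW8510 at 20 µM as positive · Buffer or medium – Tris/MgCl2 kinase buffer · Measure – Luminescence-derived activity versus plate DMSO and GW8510 wells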
# Env fusion inh – inhibitors of HIV Env-mediated cell fusion; HeLa-JRFL Env/CEM21 cell fusion, luciferase; inhibition, % at 12.3 µM; actives 1.1% (n = 360,000); AID 651610;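 active = mean replicate inhibition score of at least 50 and every replicate individually at or above 50; inconclusive = only one of the two criteria met; inactive = mean below 50 and not all replicates reaching 50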;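 also: 0% = plate neutral controls and 100% = maraviroc near 300 nM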
# GSK3 alpha inh – blocks human GSK-3 alpha kinase; ADP-Glo luminescence, 60 min; inhibition, % at 10 µM; actives 0.1% (n = 320,000); P49840;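 active = more than half of replicates show inhibition above 20%; inconclusive = some but at most half of replicates above 20% inhibition; inactive = no replicate shows inhibition above 20%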;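 also: GST-tagged GSK-3 alpha with peptide substrate and 25 µM ATP; 0% = DMSO neutral wells and 100% = GW8510 positive control wells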
# CDK5 inh – CDK5/p35 (human) kinase inhibition; actives 0.01% (n = 330,000); inhibition, % at 10 µM; Q00535+Q15078; Recombinant CDK5/p35, ADP-Glo luminescence, 60 min;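 active = highest replicate inhibition of at least 50% and at least 75% of replicates reaching 50%; inconclusive = only one of the two criteria met; inactive = both criteria failed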;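 also: plate controls were DMSO neutral control for no effect and GW8510 at 10 µM for full effect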
# Numbers without * were called inactive; u = inconclusive; x = no result given; [ ] = remark or other dose. A selection: hits, their analogues and other compounds. The true share with any hit is near 1.4%.
SMILES,STK33 inh,GSIS activator,GSK3beta inhib,Env fusion inh,GSK3 alpha inh,CDK5 inh
COc1ccc(NC(=O)C2CCCN2S(=O)(=O)c2ccc3c(c2)CCC(=O)N3)cc1 (configuration not stated),-1.2,2.7,0.9,-6.6,-6.5,-0.2
C[C@@H]1CN([C@H](C)CO)S(=O)(=O)c2ccc(C3=CCCCC3)cc2O[C@@H]1CN(C)C(=O)C1CCOCC1,x,-6.9,x,13.3[16.7 µM],x,x
C[C@H](CO)N1C[C@H](C)[C@H](CN(C)S(=O)(=O)c2ccc(F)cc2)Oc2c(NS(=O)(=O)c3ccccc3)cccc2C1=O,x,-13.6,x,-3.3[16.7 µM],x,x
COc1cc(NC(=O)c2cccc(C)c2)ccc1NC(=O)c1cc2ccccc2o1,0.2,82.7*,-3.4,-23.9,-0.6,0.7
COc1ccc2[nH]c3c(N4CCC(O)(c5cccc(C(F)(F)F)c5)CC4)ncnc3c2c1,-1.5,x,-3.7,100.1*,2.7,-0.4
CC[C@@]12C(=O)N(c3ccc(OC)cc3)C(=O)N1[C@H](c1ccc(Cl)cc1)[C@@H]1C(=O)N(C3CCCCC3)C(=O)[C@@H]12,-1.2,-4.1,0.9,87.4*,-0.1,0.8
COCC(=O)Nc1ccc2c(c1)OC[C@@H](C)N(Cc1ccccc1OC)C[C@H](C)[C@@H](OC)CN(C)C2=O,x,-0.3,x,x,x,x
COc1ccc2c3c(n(C)c2c1)[C@@H](CO)N(Cc1ccccc1F)CC31CCN(CC2CC2)CC1,x,-3.1,x,x,x,x
COc1ccc(CCC(C)NCc2ccc(Cl)c(Cl)c2)cc1 (configuration not stated),0.6,0.3,4.5,81.1*,1.5,0.3
O=C(Nc1nc2ccccc2[nH]1)c1ccccc1F,11.5,10.9,-17.5,74.6*,11.0,18.9
CS(=O)(=O)c1ccc(C(=O)OCC(=O)Nc2cccnc2Cl)cc1[N+](=O)[O-],-0.5,118.3*,x,x,-0.2,-0.3
Cn1cccc1C(=O)OCC(=O)NCCCc1ccccc1,-1.4,8.3,x,15.5,-2.0,-0.2
C=C1CCN([C@H](C(=O)Nc2ccc(OC)cc2)C(C)C)S(=O)(=O)c2ccccc21,0.7,-8.5,-0.7,7.3,-2.3,0.9
CC(C)NC(=O)N(C)C[C@H]1Oc2c(NC(=O)Nc3ccc(C(F)(F)F)cc3)cccc2C(=O)N([C@@H](C)CO)C[C@H]1C,x,7.4,x,56.3*[16.7 µM],x,x
C[C@H](CO)N1C[C@H](C)[C@H](CN(C)C(=O)Nc2ccc3c(c2)OCO3)Oc2ccc(NC(=O)Nc3ccccc3)cc2C1=O,x,-5.3,x,-10.5[16.7 µM],x,x
COc1ccc(CN(C)C[C@@H]2OCCCC[C@H](C)Oc3ccc(NC(=O)Nc4ccc(OC)cc4)cc3C(=O)N([C@@H](C)CO)C[C@@H]2C)cc1,x,-32.6,x,64.4*[16.7 µM],x,x
COCc1ccc(C(=O)NC2CCSc3ccccc32)cc1 (configuration not stated),-0.4,75.8*,1.5,-5.8,-0.9,2.6
CC(C)Sc1nc2c(c(=O)[nH]1)C(c1cccs1)C1=C(CC(C)(C)CC1=O)N2 (configuration not stated),-1.0,-4.1,1.7,-10.3,-1.3,-2.0
CN(Cc1ccccc1)c1nc(N)c([N+](=O)[O-])c(NCc2ccccc2)n1,-2.0,-35.0,-2.7,x,-2.7,-0.1
CN1C(C(=O)NCc2cccs2)=CC(c2ccc(F)cc2)=NS1(=O)=O,1.7,-1.7,1.6,71.1*,-3.1,0.2
CCCN1C[C@@H](C)[C@@H](OC)CN(C)C(=O)c2cc(NC(=O)c3ccccc3F)ccc2OC[C@H]1C,x,-0.9,x,22.7[16.7 µM],x,x
Cc1ccc(NC(=S)N/N=C/c2c(C)nn(-c3ccccc3)c2N2CCCC2)cc1,-0.7,64.0*,-3.8,x,-2.3,1.6
COc1ccc(C(=O)NCC(=O)N2CCN(c3ncccn3)CC2)cc1OC,-0.1,36.8,x,7.4,-0.5,0.9
COCC(=O)Nc1ccc2c(c1)OC[C@H](C)N(CCc1ccccc1)C[C@H](C)[C@@H](OC)CN(C)C2=O,x,-3.9,x,x,x,x
CCN(C[C@H]1N[C@@](CC)(C(=O)OC)[C@H]2C(=O)N(C)C(=O)[C@@H]12)S(=O)(=O)c1ccc(-c2ccccc2)cc1,0.4,-2.5,x,-19.9,-2.0,2.7
SMILES,STK33 inh,GSIS activator,GSK3beta inhib,Env fusion inh,GSK3 alpha inh,CDK5 inh
Cc1ccccc1S(=O)(=O)N1CC(=O)N2[C@H](CO)[C@H](c3ccc(C#CCC4CCCC4)cc3)[C@@H]2C1,x,-18.8,x,x,x,x
Cc1cc(Br)ccc1Nc1nc(N)nc(N)c1N=O,x,x,x,56.1*,x,2.1
Cc1ccc(CNc2nc(C)nc3sc4c(c23)CCC4)cc1,-0.1,-15.1,1.8,73.6*,-0.4,-0.3
C[C@@H]1CN([C@H](C)CO)S(=O)(=O)c2ccc(-c3ccncc3)cc2O[C@@H]1CN(C)C(=O)C1CCCCC1,x,5.4,x,24.3[16.7 µM],x,x
CCOc1cccc(-c2nnc3sc(C4CCCCC4)nn23)c1,-0.4,x,-3.9,95.6*,1.3,0.2
NC(c1csc(NC(=O)Nc2cccc(Cl)c2)n1)C1CCCCC1 (configuration not stated),x,-6.2,x,-16.6,x,x
O=C(CN1C(=O)c2ccccc2S1(=O)=O)c1ccccc1,-2.1,x,1.9,x,-44.4,-0.5
CO[C@H]1CN(C)C(=O)c2cc(NC(=O)Nc3ccccc3F)ccc2OC[C@@H](C)N(Cc2ccccc2C(=O)O)C[C@@H]1C,x,-20.7,x,x,x,x
O=C(COC(=O)Cc1c[nH]c2ccccc12)Nc1cccc2ccccc12,-0.4,16.7,1.1,5.6,-0.3,1.8
Fc1ccc2[nH]c3c(N4CCc5ccccc5C4)ncnc3c2c1,-0.7,-17.6,-1.3,42.3,0.6,x
N=C1CCC(=N)c2c1c(O)c1ccccc1c2O,32.6*,x,0.9,x,21.1,2.5
COc1cc(C(=O)O)ccc1O,0.4,-4.5,1.6,2.8,-1.2,0.3
C[C@@H]1CCCCO[C@H](CN(C)Cc2ccc(C(F)(F)F)cc2)[C@H](C)CN([C@@H](C)CO)C(=O)c2cc(NC(=O)Nc3ccc4c(c3)OCO4)ccc2O1,x,-7.0,x,25.9[16.7 µM],x,x
COC(=O)c1sccc1NC(=O)COc1ccc(C)cc1,x,-5.2,1.4,-6.4,-0.1,0.5
O=C(NCc1ccccc1)c1nc(S(=O)(=O)Cc2ccccc2)ncc1Cl,-18.7,42.1,-1.8,30.2,-0.4,1.0
O=C1OCCC1Sc1nnc(-c2ccccc2)o1 (configuration not stated),-0.1,x,3.5,x,-2.6,0.2
CC(c1ccccc1C(O)c1ccccc1)N(C)C (configuration not stated),-3.0,21.4,-6.0,x,-3.1,0.5
NC(c1csc(NC(=O)Nc2ccccc2)n1)C1CCCCC1 (configuration not stated),x,4.7,x,57.0*,x,x
CC1CCCCN1c1ncnc2ccccc12 (configuration not stated),-1.2,x,0.1,x,-4.4,0.5
O=C(NCc1cccnc1)Nc1ccc(Cl)cc1Cl,2.0,8.6,-1.4,56.9*,-0.1,1.2
CN(C)S(=O)(=O)c1ccc(Cl)c(C(=O)NCC2CCCCC2)c1,-0.6,25.9,-2.8,2.8,-0.9,-1.0
